Key:
MCF-7 = assay: Proliferation of breast cancer cells, MCF-7; format: cell-based; conditions: Homo sapiens, MCF7, 120 h, read-out: IC50, proliferation
How it was run: (§1)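 Cells grown in phenol red-free DMEM with 5% FBS at 37 °C, 5% CO2. MCF-7/TamR cells were derived by prolonged 4-hydroxytamoxifen exposure. Cells seeded at 50000/well, then treated 5 days with test compound at six doses from 10−10 to 10−5 M, with DMSO vehicle. Viable cells counted by Coulter counter. Survival expressed as a percentage of vehicle, and IC50 taken from dose–response curves.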

MCF-7/TamR = assay: Proliferation of breast cancer cells, MCF-7/TamR; format: cell-based; conditions: Homo sapiens, MCF7, 120 h, read-out: IC50, proliferation
How it was run: as §1

T47D-kb-Luc cells = assay: T47D-kb-Luc ERE luciferase reporter gene assay; format: cell-based, human; conditions: at 1 nM, in the presence of 0.01 nM estradiol (E2)
How it was run: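 Stably transfected T47D-kb-Luc reporter cells were stimulated with estradiol at 10−11 M plus test compound at 0.1, 1 or 10 nM. ERE-driven activity was read as relative luciferase units and normalized to the estradiol-only control. Run in quadruplicate in at least three separate experiments, reported as mean ± SD (%).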

ERα [1] = target: T1, ERα (Homo sapiens, UniProt P03372); assay: Western blot of ERα downregulation in T47D cells; format: cell-based; conditions: dose range 0.03–1 μM
T1 sequence (P03372 1-595): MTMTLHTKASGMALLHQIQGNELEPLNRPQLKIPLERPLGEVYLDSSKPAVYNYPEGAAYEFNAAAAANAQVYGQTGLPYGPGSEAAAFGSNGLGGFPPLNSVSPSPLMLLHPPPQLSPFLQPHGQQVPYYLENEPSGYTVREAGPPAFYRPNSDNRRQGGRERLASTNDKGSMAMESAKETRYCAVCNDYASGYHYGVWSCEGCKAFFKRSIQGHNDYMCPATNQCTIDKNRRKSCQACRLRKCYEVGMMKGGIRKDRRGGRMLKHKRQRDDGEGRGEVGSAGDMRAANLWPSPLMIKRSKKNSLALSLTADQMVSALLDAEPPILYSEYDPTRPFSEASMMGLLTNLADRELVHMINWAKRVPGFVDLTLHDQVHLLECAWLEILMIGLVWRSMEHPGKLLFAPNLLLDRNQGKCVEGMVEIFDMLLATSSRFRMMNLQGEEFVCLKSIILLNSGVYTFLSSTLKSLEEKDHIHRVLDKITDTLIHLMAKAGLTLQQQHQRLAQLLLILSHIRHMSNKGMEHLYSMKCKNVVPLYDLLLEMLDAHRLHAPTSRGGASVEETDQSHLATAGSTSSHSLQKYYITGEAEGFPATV

ERα [2] = target: T1, ERα; assay: Western blot of ERα downregulation in T47D/PKCα cells; format: cell-based; conditions: dose range 0.03–1 μM
[3] = Stability in culture media in vitro; format: in vitro ADME; conditions: dissolved in ethanol then diluted in culture media for an extended period of time
[4] = patients, cited from earlier work

IC50 (MCF-7) | IC50 (MCF-7/TamR) | Compound | inhibition of E2-induced luciferase (ERE activity) (T47D-kb-Luc cells) | ER downregulation level (ERα [1]) | ER downregulation level (ERα [2]) | metabolic stability in vitro [3] | peak blood concentration ([4]; 500 mg im, FINDER1 and FINDER2 clinical trials ref 3, 5) | time to reach steady-state serum concentration ([4]; im monthly dose of 250 mg ref 4)
0.0033 µM | 22 µM | CC/C(=C(\c1ccc(O)cc1)c1ccc(OCCN(C)C)cc1)c1ccccc1 [Compound 4-OHT, 4-hydroxytamoxifen] |  |  |  |  |  | 
 |  | C[C@]12CC[C@@H]3c4ccc(B(O)O)cc4C[C@@H](CCCCCCCCC[S+]([O-])CCCC(F)(F)C(F)(F)F)[C@H]3[C@@H]1CC[C@@H]2O (stereo partly drawn) [Compound 5, ((7R,8R,9S,13S,14S,17S)-17-Hydroxy-13-methyl-7-(9-((4,4,5,5,5-pentafluoropentyl)sulfinyl)nonyl)-7,8,9,11,12,13,14,15,16,17-deca-hydro-6H-cyclopenta[a]phenanthren-3-yl)boronic Acid] | completely blocking the estrogen response element (ERE) activity | greater than 50% | greater than 50% | metabolic stability was later confirmed in vitro |  | 
 |  | C[C@]12CC[C@@H]3c4ccc(O)cc4C[C@@H](CCCCCCCCC[S+]([O-])CCCC(F)(F)C(F)(F)F)[C@H]3[C@@H]1CC[C@@H]2O (stereo partly shown) [fulvestrant] |  | greater than 50% | greater than 50% |  | < 25 ng/mL | over 3 months
